These results are taken from ChEMBL document CHEMBL1129302, “Quinazoline antifolate thymidylate synthase inhibitors: gamma-linked L-D, D-D, and D-L dipeptide analogues of 2-desamino-2-methyl-N10-propargyl-5,8-dideazafolic acid (ICI 198583)” (J Med Chem, 1996).

Data set [1] deals with L1210 (RD1694). In words: Inhibitory activity against L1210:RD1694 cell growth. It counts as functional, cell-based, Mus musculus.
The subject of data set [2] is L1210. In words: Inhibition of L1210 cell growth. It counts as functional, cell-based, Mus musculus.
The target of data set [3] is T1, Thymidylate synthase (Mus musculus, UniProt P07607). Nature of the data set: Inhibition of Thymidylate synthase activity in L1210 cells. Format: cell-based. The method in brief:
(§1)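 TS was partially purified from L1210 mouse leukemia cells that overproduce the enzyme through TS gene amplification. Inhibition was assayed with (±)-5,10-methylenetetrahydrofolic acid as cofactor at 200 µM.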

Data set [4] concerns L1210 (1565). Nature of the data set: Inhibitory activity against L1210:1565 cell growth. It counts as functional, cell-based, Mus musculus.
The subject of another data set is WIL2. In words: Inhibitory activity against human W1L2 cell growth. It counts as functional, cell-based.
The species entered for a further data set is Mus musculus. Nature of the data set: Plasma concentration in mice. Format: ADME, organism-based. To be noted: in vivo, read-out: Plasma concentration.
For data set [5], the system named is L1210 (RD1694). In words: Inhibitory activity against L1210:RD1694 cell growth. It counts as functional, cell-based, Mus musculus.
For data set [6], the system named is L1210. Nature of the data set: Inhibitory activity against L1210 cell growth. It counts as functional, cell-based, Mus musculus.
Data set [7] has as its target T1, Thymidylate synthase. Nature of the data set: Binding affinity against L1210 Thymidylate synthase. The method in brief:
as §1

In data set [8] the test system is L1210 (1565). In words: Inhibitory activity against L1210:1565 cell growth. Format: functional, cell-based. To be noted: Mus musculus.

Values joined by “and” are separate entries in the source; they are usually repeats but may differ in a detail not shown here. Equal values may be shown once.

T1 sequence (P07607 whole entry): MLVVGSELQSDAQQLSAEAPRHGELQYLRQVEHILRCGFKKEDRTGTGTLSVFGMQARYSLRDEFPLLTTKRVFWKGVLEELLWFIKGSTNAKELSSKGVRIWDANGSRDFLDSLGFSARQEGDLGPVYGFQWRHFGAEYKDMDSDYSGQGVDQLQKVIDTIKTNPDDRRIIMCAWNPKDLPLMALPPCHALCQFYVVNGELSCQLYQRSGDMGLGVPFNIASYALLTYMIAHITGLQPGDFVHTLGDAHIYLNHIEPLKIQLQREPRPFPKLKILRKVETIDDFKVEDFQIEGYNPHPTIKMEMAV

Broadly, the IC50 is the concentration needed to halve the response being measured. Turning to `C#CCN(Cc1ccc2nc(C)nc(O)c2c1)c1ccc(C(=O)N[C@@H](CCC(=O)N[C@@H](C)C(=O)O)C(=O)O)cc1`, the IC50 amounted to 2100 nM with L1210 (RD1694) [1] (Mus musculus, L1210 (RD1694)); 1600 nM in the data set on L1210 (RD1694) [1] (l1210 (rd1694)); 620 nM in the data set with L1210 [2] (Mus musculus, L1210); 790 nM in the data set with L1210 [2] (l1210); 13 nM against Thymidylate synthase [3].
Turning to `C#CCN(Cc1ccc2nc(C)nc(O)c2c1)c1ccc(C(=O)N[C@H](CCC(=O)N[C@H](CCC(=O)O)C(=O)O)C(=O)O)cc1`, the IC50 in the data set on L1210 (1565) [4] (Mus musculus, L1210 (1565)) turned out to be 100000 nM; in the data set on L1210 [2] (Mus musculus, L1210), 1300 nM; in the data set on WIL2 (Homo sapiens, WIL2), 1400 nM.
On to `Cc1nc(O)c2cc(CN(C)c3ccc(C(=O)N[C@@H](CCC(=O)N[C@H](CCC(=O)O)C(=O)O)C(=O)O)c(F)c3)c(C)cc2n1`, for which the IC50 in the data set with L1210 [2] (Mus musculus, L1210) amounted to 260 nM; at Thymidylate synthase [3], 2 nM.
`C#CCN(Cc1ccc2nc(C)nc(O)c2c1)c1ccc(C(=O)N[C@@H](CCC(=O)N[C@H](CCCC(=O)O)C(=O)O)C(=O)O)cc1`: the concentration in the data set listed under Mus musculus turned out to be 31 µM. In addition, the IC50 in the data set with L1210 (1565) [4] (Mus musculus, L1210 (1565)) came out at 27000 nM; in the data set on L1210 (RD1694) [5] (Mus musculus, L1210 (RD1694)), 440 nM; in the data set on L1210 (RD1694) [1] (Mus musculus, L1210 (RD1694)) it was 420 nM; with L1210 [6] (Mus musculus, L1210), 80 nM; in the data set on L1210 [6] (l1210), 110 nM; in the data set with WIL2 (Homo sapiens, WIL2), 220 nM.
Take `C#CCN(Cc1ccc2nc(C)nc(O)c2c1)c1ccc(C(=O)N[C@@H](CCC(=O)N[C@@H](CCC(=O)O)C(=O)O)C(=O)O)cc1` [listing 1 of 2 here]: the IC50 in the data set on L1210 [2] (l1210) came out at 3400 nM; in the data set with WIL2 (wil2) it was 2400 nM.
In the case of `C#CCN(Cc1ccc2nc(C)nc(O)c2c1)c1ccc(C(=O)N[C@@H](CCC(=O)N[C@@H](CCCC(=O)O)C(=O)O)C(=O)O)cc1`, the IC50 with L1210 (RD1694) [5] (Mus musculus, L1210 (RD1694)) was 2900 nM; in the data set on L1210 [2] (Mus musculus, L1210), 300 nM.
Regarding `C#CCN(Cc1ccc2nc(C)nc(O)c2c1)c1ccc(C(=O)N[C@@H](CCC(=O)N[C@H](CCC(=O)O)C(=O)O)C(=O)O)cc1`, in the data set filed under Mus musculus, the concentration is 34 µM. Moreover, the IC50 in the data set on L1210 (1565) [4] (Mus musculus, L1210 (1565)) came to 15000 nM; in the data set with L1210 (RD1694) [5] (Mus musculus, L1210 (RD1694)), 680 nM; with WIL2 (Homo sapiens, WIL2), 150 nM.
As usually defined, the Ki is a dissociation constant, usually derived from enzyme kinetics or from competition with a known ligand. For `C#CCN(Cc1cc2c(O)nc(C)nc2cc1C)c1ccc(C(=O)N[C@@H](CCC(=O)N[C@H](CCC(=O)O)C(=O)O)C(=O)O)c(F)c1`, in the data set filed under Mus musculus, the concentration turned out to be 32 µM. Further, the IC50 was 6800 nM in the data set on L1210 (1565) [4] (Mus musculus, L1210 (1565)); 8700 nM in the data set on L1210 (1565) [4] (l1210 (1565)); 200 nM in the data set on L1210 [2] (Mus musculus, L1210); 0.4 nM at Thymidylate synthase [3]; 170 nM in the data set on WIL2 (Homo sapiens, WIL2); 93 nM in the data set with WIL2 (wil2). On Thymidylate synthase [7], the affinity, expressed as Ki, was 0.19 nM.
`C#CCN(Cc1ccc2nc(C)nc(O)c2c1)c1ccc(C(=O)N[C@@H](CCC(=O)N[C@H](C)C(=O)O)C(=O)O)cc1`: the IC50 came out at 16000 nM in the data set on L1210 (1565) [8]; 880 nM in the data set on L1210 (RD1694) [5] (Mus musculus, L1210 (RD1694)); 430 nM with L1210 [2] (Mus musculus, L1210); 12 nM against Thymidylate synthase [3]; 150 nM in the data set on WIL2 (Homo sapiens, WIL2).
Regarding `Cc1nc(O)c2cc(CN(C)c3ccc(C(=O)N[C@@H](CCC(=O)N[C@H](CCC(=O)O)C(=O)O)C(=O)O)c(F)c3)ccc2n1`, the IC50 was 21000 nM in the data set with L1210 (1565) [4] (Mus musculus, L1210 (1565)); 650 nM in the data set on L1210 [2] (Mus musculus, L1210); 8.8 nM at Thymidylate synthase [3]; 900 nM in the data set on WIL2 (Homo sapiens, WIL2).
Regarding `C#CCN(Cc1cc2c(O)nc(C)nc2cc1C)c1ccc(C(=O)N[C@@H](CCC(=O)N[C@H](CCCC(=O)O)C(=O)O)C(=O)O)c(F)c1`, the IC50 in the data set with L1210 (1565) [4] (Mus musculus, L1210 (1565)) amounted to 12000 nM; in the data set on L1210 (1565) [4] (l1210 (1565)) it was 8100 nM; in the data set on L1210 [2] (Mus musculus, L1210) it was 130 nM; against Thymidylate synthase [3] it was 0.56 nM; with WIL2 (Homo sapiens, WIL2), 300 nM; in the data set with WIL2 (wil2), 190 nM. The compound also showed a Ki at Thymidylate synthase [7] of 0.12 nM.
Regarding `Cc1nc(O)c2cc(CN(C)c3ccc(C(=O)N[C@@H](CCC(=O)N[C@H](CCC(=O)O)C(=O)O)C(=O)O)cc3)ccc2n1`, in the data set filed under Mus musculus, the concentration was 17 µM. Besides, the IC50 was determined as 3200 nM in the data set with L1210 [2] (Mus musculus, L1210) and 34 nM against Thymidylate synthase [3].
As for `C#CCN(Cc1ccc2nc(C)nc(O)c2c1)c1ccc(C(=O)N[C@@H](CCC(=O)N[C@@H](Cc2ccccc2)C(=O)O)C(=O)O)cc1`, the IC50 came to 8900 nM with L1210 (RD1694) [5] (Mus musculus, L1210 (RD1694)); 4400 nM in the data set on L1210 [2] (Mus musculus, L1210); 18 nM against Thymidylate synthase [3].
`C#CCN(Cc1ccc2nc(C)nc(O)c2c1)c1ccc(C(=O)N[C@@H](CCC(=O)NC(Cc2ccccc2)C(=O)O)C(=O)O)cc1` (stereo partly specified): the half-maximal inhibitory concentration (IC50) in the data set on L1210 (1565) [4] (Mus musculus, L1210 (1565)) is more than 10000 nM; with L1210 [2] (Mus musculus, L1210), 2100 nM; on Thymidylate synthase [3], 30 nM.
In the case of `C#CCN(Cc1cc2c(O)nc(C)nc2cc1C)c1ccc(C(=O)N[C@@H](CCC(=O)N[C@H](CCC(=O)O)C(=O)O)C(=O)O)cc1`, the half-inhibitory concentration (IC50) with L1210 (1565) [4] (Mus musculus, L1210 (1565)) was determined as 7800 nM; in the data set on L1210 [2] (Mus musculus, L1210), 210 nM; on Thymidylate synthase [3] it was 1.9 nM; with WIL2 (Homo sapiens, WIL2), 230 nM.
The corresponding values for `C#CCN(Cc1ccc2nc(C)nc(O)c2c1)c1ccc(C(=O)N[C@@H](CCC(=O)N[C@H](CCC(=O)O)C(=O)O)C(=O)O)c(F)c1` are 7800 nM, 210 nM, 1.9 nM and 220 nM.
Turning to `C#CCN(Cc1ccc2nc(C)nc(O)c2c1)c1ccc(C(=O)N[C@@H](CCC(=O)N[C@@H](CCC(=O)O)C(=O)O)C(=O)O)cc1` [listing 2 of 2 here], the IC50 in the data set on L1210 (1565) [4] (l1210 (1565)) was 5000 nM; with L1210 (RD1694) [5] (l1210 (rd1694)) it was 2900 nM; with L1210 [2] (l1210), 160 nM; in the data set on WIL2 (wil2), 90 nM and 74 nM.
With `Cc1nc(O)c2cc(CN(C)c3ccc(C(=O)N[C@@H](CCC(=O)N[C@H](CCC(=O)O)C(=O)O)C(=O)O)cc3)c(C)cc2n1`, the 50% inhibitory concentration (IC50) with L1210 (1565) [8] worked out at 19000 nM; in the data set on L1210 [2] (Mus musculus, L1210), 580 nM; against Thymidylate synthase [3], 4.6 nM; with WIL2 (Homo sapiens, WIL2) it was 280 nM.
Regarding `CCN(Cc1ccc2nc(C)nc(O)c2c1)c1ccc(C(=O)N[C@@H](CCC(=O)N[C@H](CCC(=O)O)C(=O)O)C(=O)O)cc1`, the concentration for half-maximal inhibition (IC50) in the data set on L1210 [2] (Mus musculus, L1210) is 3600 nM; against Thymidylate synthase [3] it was 17 nM.
